{"source": "ChEMBL document CHEMBL5303300", "about": "“EUbOPEN Chemogenomics Library - Multiplex” (2023)", "key": {"[1]": {"tested_on": "U2OS", "assay": "Multiplex assay against U2OS", "assay_type": "toxicity, cell-based", "conditions": "human, number of replicates 2", "outline": "(§1)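 With compound added, live cells were imaged on a CQ1 microscope at 37°C and 5% CO2; staining with Hoechst33342, BioTracker Green Microtubule Cytoskeleton Dye, MitoTracker Red and Annexin V Alexa Fluor 680 had been done at seeding. The CellPathfinder machine-learning gating scheme split cells into Hoechst high-intensity objects or normal cells, normal cells into healthy, pyknosed or fragmented nuclei, and pyknosed cells into mitotic or apoptotic. The tubulin, mitochondrial-mass and membrane-permeability phenotypes are per cents of healthy-nucleus cells.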"}, "[2]": {"tested_on": "Fibroblast", "assay": "Multiplex assay against human fibroblast", "assay_type": "toxicity, cell-based", "conditions": "number of replicates 2", "outline": "as §1"}, "[3]": {"conditions": "24 h, 1 µM, compound concentration 1 uM"}, "[4]": {"conditions": "24 h, 10 µM, compound concentration 10 uM"}, "[5]": {"conditions": "48 h, 1 µM, compound concentration 1 uM"}, "[6]": {"conditions": "48 h, 10 µM, compound concentration 10 uM"}, "[7]": {"conditions": "12 h, 1 µM, compound concentration 1 uM"}, "[8]": {"conditions": "12 h, 10 µM, compound concentration 10 uM"}}, "note": "Where “and” joins values, the source holds several entries; their conditions need not be identical. Equal entries are not always repeated.", "data": [{"smiles": "CN(C)C/C=C/C(=O)Nc1ccc(C(=O)N2CCCC(Nc3ncc(Cl)c(-c4c[nH]c5ccccc45)n3)C2)cc1", "note": "(configuration not stated)", "values": [{"measurement": "Population Pyknosed Nuclei (%)", "setting": "[1]; [3]", "result": "27% and 23%"}, {"measurement": "Population Tubulin-Different-Phenotype (%)", "setting": "[1]; [3]", "result": "89% and 95%"}, {"measurement": "Population Apoptotic (%)", "setting": "[1]; [4]", "result": "93% and 80%"}, {"measurement": "Population Fragmented Nuclei (%)", "setting": "[1]; [4]", "result": "8% and 17%"}, {"measurement": "Population Hoechst High Intensity Objects (%)", "setting": "[1]; [4]", "result": "5% and 0%"}, {"measurement": "Population Membrane Permeable-Phenotype (%)", "setting": "[1]; [4]", "result": "58% and 22%"}, {"measurement": "Population Normal (%)", "setting": "[1]; [4]", "result": "94% and 100%"}, {"measurement": "Population Pyknosed Nuclei (%)", "setting": "[1]; [4]", "result": "80% and 43%"}, {"measurement": "Population Tubulin-Different-Phenotype (%)", "setting": "[1]; [4]", "result": "76% and 100%"}, {"measurement": "Population Apoptotic (%)", "setting": "[1]; [5]", "result": "90% and 83%"}, {"measurement": "Population Fragmented Nuclei (%)", "setting": "[1]; [5]", "result": "12% and 7%"}, {"measurement": "Population Healthy Nuclei (%)", "setting": "[1]; [5]", "result": "74% and 75%"}, {"measurement": "Population Hoechst High Intensity Objects (%)", "setting": "[1]; [5]", "result": 0, "unit": "%"}, {"measurement": "Population Membrane Permeable-Phenotype (%)", "setting": "[1]; [5]", "result": "3% and 5%"}, {"measurement": "Population Mitochondria Different-Phenotype (%)", "setting": "[1]; [5]", "result": "1% and 3%"}, {"measurement": "Population Mitotic Cells (%)", "setting": "[1]; [5]", "result": "10% and 16%"}, {"measurement": "Population Normal (%)", "setting": "[1]; [5]", "result": 100, "unit": "%"}, {"measurement": "Population Pyknosed Nuclei (%)", "setting": "[1]; [5]", "result": "13% and 16%"}, {"measurement": "Population Tubulin-Different-Phenotype (%)", "setting": "[1]; [5]", "result": "98% and 97%"}, {"measurement": "Population Apoptotic (%)", "setting": "[1]; [6]", "result": "92% and 69%"}, {"measurement": "Population Healthy Nuclei (%)", "setting": "[1]; [6]", "result": "13% and 20%"}, {"measurement": "Population Hoechst High Intensity Objects (%)", "setting": "[1]; [6]", "result": "1% and 0%"}, {"measurement": "Population Membrane Permeable-Phenotype (%)", "setting": "[1]; [6]", "result": "91% and 40%"}, {"measurement": "Population Mitochondria Different-Phenotype (%)", "setting": "[1]; [6]", "result": "83% and 60%"}, {"measurement": "Population Normal (%)", "setting": "[1]; [6]", "result": "98% and 100%"}, {"measurement": "Population Pyknosed Nuclei (%)", "setting": "[1]; [6]", "result": "79% and 52%"}, {"measurement": "Population Tubulin-Different-Phenotype (%)", "setting": "[1]; [6]", "result": 100, "unit": "%"}, {"measurement": "Population Apoptotic (%)", "setting": "[2]; [7]", "result": "40% and 56%"}, {"measurement": "Population Fragmented Nuclei (%)", "setting": "[2]; [7]", "result": "10% and 12%"}, {"measurement": "Population Healthy Nuclei (%)", "setting": "[2]; [7]", "result": "68% and 67%"}, {"measurement": "Population Hoechst High Intensity Objects (%)", "setting": "[2]; [7]", "result": 0, "unit": "%"}, {"measurement": "Population Membrane Permeable-Phenotype (%)", "setting": "[2]; [7]", "result": "3% and 5%"}, {"measurement": "Population Mitochondria Different-Phenotype (%)", "setting": "[2]; [7]", "result": "0% and 2%"}, {"measurement": "Population Mitotic Cells (%)", "setting": "[2]; [7]", "result": "59% and 43%"}, {"measurement": "Population Normal (%)", "setting": "[2]; [7]", "result": "99% and 100%"}, {"measurement": "Population Pyknosed Nuclei (%)", "setting": "[2]; [7]", "result": "21% and 20%"}, {"measurement": "Population Tubulin-Different-Phenotype (%)", "setting": "[2]; [7]", "result": "11% and 13%"}, {"measurement": "Total Cell Count", "setting": "[2]; [7]", "result": "174 and 157"}, {"measurement": "Population Apoptotic (%)", "setting": "[2]; [8]", "result": "63% and 53%"}, {"measurement": "Population Fragmented Nuclei (%)", "setting": "[2]; [8]", "result": "10% and 20%"}, {"measurement": "Population Healthy Nuclei (%)", "setting": "[2]; [8]", "result": "42% and 50%"}, {"measurement": "Population Hoechst High Intensity Objects (%)", "setting": "[2]; [8]", "result": 0, "unit": "%"}, {"measurement": "Population Membrane Permeable-Phenotype (%)", "setting": "[2]; [8]", "result": "0% and 9%"}, {"measurement": "Population Mitochondria Different-Phenotype (%)", "setting": "[2]; [8]", "result": "21% and 24%"}, {"measurement": "Population Mitotic Cells (%)", "setting": "[2]; [8]", "result": "36% and 46%"}, {"measurement": "Population Normal (%)", "setting": "[2]; [8]", "result": 99, "unit": "%"}, {"measurement": "Population Pyknosed Nuclei (%)", "setting": "[2]; [8]", "result": "46% and 29%"}, {"measurement": "Population Tubulin-Different-Phenotype (%)", "setting": "[2]; [8]", "result": "78% and 70%"}, {"measurement": "Total Cell Count", "setting": "[2]; [8]", "result": "131 and 175"}, {"measurement": "Population Apoptotic (%)", "setting": "[2]; [3]", "result": "76% and 71%"}, {"measurement": "Population Fragmented Nuclei (%)", "setting": "[2]; [3]", "result": "17% and 12%"}, {"measurement": "Population Healthy Nuclei (%)", "setting": "[2]; [3]", "result": "49% and 56%"}, {"measurement": "Population Hoechst High Intensity Objects (%)", "setting": "[2]; [3]", "result": 0, "unit": "%"}, {"measurement": "Population Membrane Permeable-Phenotype (%)", "setting": "[2]; [3]", "result": "10% and 8%"}, {"measurement": "Population Mitochondria Different-Phenotype (%)", "setting": "[2]; [3]", "result": "2% and 1%"}, {"measurement": "Population Mitotic Cells (%)", "setting": "[2]; [3]", "result": "23% and 28%"}, {"measurement": "Population Normal (%)", "setting": "[2]; [3]", "result": 100, "unit": "%"}, {"measurement": "Population Pyknosed Nuclei (%)", "setting": "[2]; [3]", "result": "33% and 31%"}, {"measurement": "Population Tubulin-Different-Phenotype (%)", "setting": "[2]; [3]", "result": "18% and 19%"}, {"measurement": "Total Cell Count", "setting": "[2]; [3]", "result": "151 and 166"}, {"measurement": "Population Apoptotic (%)", "setting": "[2]; [4]", "result": "78% and 64%"}, {"measurement": "Population Fragmented Nuclei (%)", "setting": "[2]; [4]", "result": "8% and 14%"}, {"measurement": "Population Healthy Nuclei (%)", "setting": "[2]; [4]", "result": "30% and 41%"}, {"measurement": "Population Hoechst High Intensity Objects (%)", "setting": "[2]; [4]", "result": 1, "unit": "%"}, {"measurement": "Population Membrane Permeable-Phenotype (%)", "setting": "[2]; [4]", "result": "2% and 8%"}, {"measurement": "Population Mitochondria Different-Phenotype (%)", "setting": "[2]; [4]", "result": "43% and 36%"}, {"measurement": "Population Mitotic Cells (%)", "setting": "[2]; [4]", "result": "21% and 35%"}, {"measurement": "Population Normal (%)", "setting": "[2]; [4]", "result": 98, "unit": "%"}, {"measurement": "Population Pyknosed Nuclei (%)", "setting": "[2]; [4]", "result": "61% and 43%"}, {"measurement": "Population Tubulin-Different-Phenotype (%)", "setting": "[2]; [4]", "result": "72% and 71%"}, {"measurement": "Total Cell Count", "setting": "[2]; [4]", "result": "125 and 173"}, {"measurement": "Population Apoptotic (%)", "setting": "[2]; [5]", "result": "79% and 85%"}, {"measurement": "Population Fragmented Nuclei (%)", "setting": "[2]; [5]", "result": "11% and 14%"}, {"measurement": "Population Healthy Nuclei (%)", "setting": "[2]; [5]", "result": "47% and 50%"}, {"measurement": "Population Hoechst High Intensity Objects (%)", "setting": "[2]; [5]", "result": 0, "unit": "%"}, {"measurement": "Population Membrane Permeable-Phenotype (%)", "setting": "[2]; [5]", "result": "19% and 17%"}, {"measurement": "Population Mitochondria Different-Phenotype (%)", "setting": "[2]; [5]", "result": "1% and 5%"}, {"measurement": "Population Mitotic Cells (%)", "setting": "[2]; [5]", "result": "20% and 14%"}, {"measurement": "Population Normal (%)", "setting": "[2]; [5]", "result": "100% and 99%"}, {"measurement": "Population Pyknosed Nuclei (%)", "setting": "[2]; [5]", "result": "41% and 35%"}, {"measurement": "Population Tubulin-Different-Phenotype (%)", "setting": "[2]; [5]", "result": "27% and 20%"}, {"measurement": "Total Cell Count", "setting": "[2]; [5]", "result": "161 and 139"}, {"measurement": "Population Apoptotic (%)", "setting": "[2]; [6]", "result": "92% and 87%"}, {"measurement": "Population Fragmented Nuclei (%)", "setting": "[2]; [6]", "result": "11% and 14%"}, {"measurement": "Population Healthy Nuclei (%)", "setting": "[2]; [6]", "result": "15% and 21%"}, {"measurement": "Population Hoechst High Intensity Objects (%)", "setting": "[2]; [6]", "result": 0, "unit": "%"}, {"measurement": "Population Mitochondria Different-Phenotype (%)", "setting": "[2]; [6]", "result": "22% and 28%"}, {"measurement": "Population Mitotic Cells (%)", "setting": "[2]; [6]", "result": "7% and 12%"}, {"measurement": "Population Normal (%)", "setting": "[2]; [6]", "result": 99, "unit": "%"}, {"measurement": "Population Pyknosed Nuclei (%)", "setting": "[2]; [6]", "result": "73% and 63%"}, {"measurement": "Population Tubulin-Different-Phenotype (%)", "setting": "[2]; [6]", "result": "83% and 74%"}, {"measurement": "Total Cell Count", "setting": "[2]; [6]", "result": "117 and 161"}]}]}
